In ChEMBL document CHEMBL1142981, “Identification and synthesis of a novel selective partial PPARdelta agonist with full efficacy on lipid metabolism in vitro and in vivo” (J Med Chem, 2007):

Legend:
Mus musculus [1] = experiment: Decrease in total ketone bodies level in human ApoB100/CETP transgenic mouse at 6 mg/kg, po after 6 weeks relative to control; format: functional; parameters: scale not given: the % may be the effect or the level left
[2] = target: T1, Peroxisome proliferator-activated receptor alpha (Homo sapiens) (UniProt Q07869); experiment: Activity at human liver PPAR alpha expressed in HEK293 cells by GAL4 transactivation assay relative to NNC61-4655; format: cell-based
T1 sequence (whole entry): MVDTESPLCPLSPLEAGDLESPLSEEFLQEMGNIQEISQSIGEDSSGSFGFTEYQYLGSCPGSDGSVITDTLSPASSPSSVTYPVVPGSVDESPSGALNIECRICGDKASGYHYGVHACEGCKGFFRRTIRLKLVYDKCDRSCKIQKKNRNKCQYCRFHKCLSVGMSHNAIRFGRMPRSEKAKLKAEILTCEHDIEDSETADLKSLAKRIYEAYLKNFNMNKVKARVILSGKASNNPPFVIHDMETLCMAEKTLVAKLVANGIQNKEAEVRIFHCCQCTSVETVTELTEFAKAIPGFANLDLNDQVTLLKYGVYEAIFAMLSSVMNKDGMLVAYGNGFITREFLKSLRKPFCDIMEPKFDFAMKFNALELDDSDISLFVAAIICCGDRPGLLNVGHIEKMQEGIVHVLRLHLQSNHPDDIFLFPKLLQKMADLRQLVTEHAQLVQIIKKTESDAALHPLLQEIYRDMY

L6 [3] = experiment: Effect on increase in fatty acid oxidation in rat L6 cells relative to basal; format: functional
Method in brief: (§1)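 Rat L6 myoblasts differentiated 5 days in 2% serum, then treated 42 h with compound (refreshed at 24 h), followed by 6 h with 0.4 mM palmitate containing [9,10-3H]-palmitic acid on 2% fatty-acid-free BSA. Stopped with 10% TCA; released 3H-H2O collected by overnight equilibration at 50 °C and counted.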

[4] = Volume of distribution in Sprague-Dawley rat at 1.09 mg/kg, iv; format: ADME, organism-based; parameters: dose 1.09 mg/kg, route intravenous; conditions: in vivo, read-out: Vss
Method in brief: (§2)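 Male SD rats received a single p.o. or i.v. dose (n = 8 per route) in 5% ethanol, 10% HPCD and phosphate buffer, pH 7.5-8.0. At 5, 15, 30, 60, 90, 120, 240 and 360 min one rat was sacrificed per time point. EDTA plasma was assayed by high turbulence LC-MS/MS. Cmax and bioavailability were taken from oral dosing; volume of distribution is at steady state.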

Mus musculus [5] = experiment: Decrease in triglycerides level in human ApoB100/CETP transgenic mouse at 6 mg/kg, po after 6 weeks relative to control; format: functional; parameters: scale not given: the % may be the effect or the level left
Mus musculus [6] = experiment: Decrease in total cholesterol level in human ApoB100/CETP transgenic mouse at 6 mg/kg, po after 6 weeks relative to control; format: functional; parameters: scale not given: the % may be the effect or the level left
L6 [7] = experiment: Effect on fatty acid oxidation in rat L6 cells; format: functional, cell-based; method in brief: as §1
Mus musculus [8] = experiment: Decrease in HbA1c level in human ApoB100/CETP transgenic mouse at 6 mg/kg, po after 6 weeks relative to control; format: functional; parameters: scale not given: the % may be the effect or the level left
[9] = Clearance in Sprague-Dawley rat at 1.09 mg/kg, iv; format: ADME, organism-based; parameters: dose 1.09 mg/kg, route intravenous; conditions: in vivo
Method in brief: (§3)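 Male SD rats dosed once i.v. or p.o. (n = 8 per route), vehicle 5% ethanol, 10% HPCD, phosphate buffer pH 7.5-8.0. One animal sacrificed at each of 5, 15, 30, 60, 90, 120, 240 and 360 min; EDTA plasma analysed by high turbulence LC-MS/MS. Each data point represents one animal.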

Mus musculus [10] = experiment: Decrease in glucose level in human ApoB100/CETP transgenic mouse at 6 mg/kg, po after 6 weeks relative to control; format: functional; parameters: scale not given: the % may be the effect or the level left
Mus musculus [11] = experiment: Decrease in LDL level in human ApoB100/CETP transgenic mouse at 6 mg/kg, po after 6 weeks relative to control; format: functional; parameters: scale not given: the % may be the effect or the level left
Mus musculus [12] = experiment: Decrease in insulin level in human ApoB100/CETP transgenic mouse at 6 mg/kg, po after 6 weeks by ELISA relative to control; format: functional; parameters: scale not given: the % may be the effect or the level left
[13] = Plasma Cmax in Sprague-Dawley rat at 2.13 mg/kg, po; format: ADME, organism-based; parameters: dose 2.13 mg/kg, route oral; method in brief: as §2
[14] = target: T2, Peroxisome proliferator-activated receptor delta (Mus musculus) (UniProt P35396); experiment: Agonist activity at mouse PPAR delta expressed in HEK293 cells by PPAR-GAL4 transactivation assay; format: functional, cell-based
T2 sequence (whole entry): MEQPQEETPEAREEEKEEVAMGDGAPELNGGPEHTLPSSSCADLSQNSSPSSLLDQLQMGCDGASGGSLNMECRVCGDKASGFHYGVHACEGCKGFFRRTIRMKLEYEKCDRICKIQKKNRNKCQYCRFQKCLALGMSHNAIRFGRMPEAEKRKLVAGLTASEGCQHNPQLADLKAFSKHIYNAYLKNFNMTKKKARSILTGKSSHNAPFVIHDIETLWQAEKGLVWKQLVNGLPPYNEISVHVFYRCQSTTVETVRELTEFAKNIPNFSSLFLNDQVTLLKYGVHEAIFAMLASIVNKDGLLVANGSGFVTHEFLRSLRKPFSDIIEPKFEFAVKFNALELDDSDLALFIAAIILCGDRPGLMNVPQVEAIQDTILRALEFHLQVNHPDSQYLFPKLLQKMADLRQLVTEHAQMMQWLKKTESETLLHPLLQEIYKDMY

[15] = Oral bioavailability in Sprague-Dawley rat at 2.13 mg/kg; format: ADME, organism-based; conditions: in vivo; method in brief: as §2
[16] = Half life in Sprague-Dawley rat at 2.13 mg/kg, po; format: ADME, organism-based; parameters: dose 2.13 mg/kg, route oral; conditions: in vivo; method in brief: as §3
Mus musculus [17] = experiment: Increase in HDL level in human ApoB100/CETP transgenic mouse at 6 mg/kg, po after 6 weeks relative to control; format: functional
[18] = target: T3, Peroxisome proliferator-activated receptor gamma (Homo sapiens, UniProt P37231); format: cell-based, HEK293
T3 sequence (P37231 whole entry): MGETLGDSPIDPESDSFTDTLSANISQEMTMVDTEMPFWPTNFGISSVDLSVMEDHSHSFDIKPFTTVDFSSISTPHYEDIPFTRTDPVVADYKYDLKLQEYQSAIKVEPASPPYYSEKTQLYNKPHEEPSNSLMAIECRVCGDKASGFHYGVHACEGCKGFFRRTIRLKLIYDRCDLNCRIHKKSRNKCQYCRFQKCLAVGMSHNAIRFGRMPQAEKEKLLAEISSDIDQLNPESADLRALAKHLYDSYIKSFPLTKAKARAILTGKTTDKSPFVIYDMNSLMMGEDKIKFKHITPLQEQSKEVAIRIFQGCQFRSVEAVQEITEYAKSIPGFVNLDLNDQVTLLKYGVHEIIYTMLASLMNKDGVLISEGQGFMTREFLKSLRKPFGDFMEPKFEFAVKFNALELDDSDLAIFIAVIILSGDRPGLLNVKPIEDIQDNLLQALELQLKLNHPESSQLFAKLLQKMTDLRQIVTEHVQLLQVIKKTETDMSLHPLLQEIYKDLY

L6 [19] = experiment: Effect on increase in fatty acid oxidation in rat L6 cells relative to GW-501516; format: functional; parameters: concentration or dose not given beside the values; method in brief: as §1
[20] = target: T4, Peroxisome proliferator-activated receptor alpha (Homo sapiens, UniProt Q07869); experiment: Activity at human liver PPAR alpha expressed in HEK293 cells by PPAR-GAL4 transactivation assay; format: cell-based
T4 sequence (Q07869 whole entry): T1 sequence (whole entry)

[21] = Half life in Sprague-Dawley rat at 2.35 mg/kg, po; format: ADME, organism-based; parameters: dose 2.35 mg/kg, route oral; conditions: in vivo; method in brief: as §3
[22] = Volume of distribution in Sprague-Dawley rat at 1.18 mg/kg, iv; format: ADME, organism-based; parameters: dose 1.18 mg/kg, route intravenous; conditions: in vivo, read-out: Vss; method in brief: as §2
[23] = target: T5, Peroxisome proliferator-activated receptor delta (Homo sapiens, UniProt Q03181)
T5 sequence (Q03181 whole entry): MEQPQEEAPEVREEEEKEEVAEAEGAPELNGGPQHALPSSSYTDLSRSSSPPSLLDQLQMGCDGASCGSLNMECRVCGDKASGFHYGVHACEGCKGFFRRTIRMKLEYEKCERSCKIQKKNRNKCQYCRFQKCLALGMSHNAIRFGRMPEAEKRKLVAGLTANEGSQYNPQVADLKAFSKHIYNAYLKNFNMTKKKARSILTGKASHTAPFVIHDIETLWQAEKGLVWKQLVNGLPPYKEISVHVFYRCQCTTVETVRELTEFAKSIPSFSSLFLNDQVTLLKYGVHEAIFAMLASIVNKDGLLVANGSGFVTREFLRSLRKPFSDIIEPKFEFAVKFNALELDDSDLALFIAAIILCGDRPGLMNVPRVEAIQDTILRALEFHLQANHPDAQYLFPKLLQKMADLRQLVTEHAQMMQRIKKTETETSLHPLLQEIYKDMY

[24] = Oral bioavailability in Sprague-Dawley rat at 2.35 mg/kg; format: ADME, organism-based; conditions: in vivo; method in brief: as §2
[25] = Clearance in Sprague-Dawley rat at 1.18 mg/kg, iv; format: ADME, organism-based; parameters: dose 1.18 mg/kg, route intravenous; conditions: in vivo; method in brief: as §3
[26] = Plasma Cmax in Sprague-Dawley rat at 2.35 mg/kg, po; format: ADME, organism-based; parameters: dose 2.35 mg/kg, route oral; method in brief: as §2
[27] = Clearance in Sprague-Dawley rat at 1.08 mg/kg, iv; format: ADME, organism-based; parameters: dose 1.08 mg/kg, route intravenous; conditions: in vivo; method in brief: as §3
[28] = Oral bioavailability in Sprague-Dawley rat at 2.29 mg/kg; format: ADME, organism-based; conditions: in vivo; method in brief: as §2
[29] = Plasma Cmax in Sprague-Dawley rat at 2.29 mg/kg, po; format: ADME, organism-based; parameters: dose 2.29 mg/kg, route oral; method in brief: as §2
[30] = Half life in Sprague-Dawley rat at 2.29 mg/kg, po; format: ADME, organism-based; parameters: dose 2.29 mg/kg, route oral; conditions: in vivo; method in brief: as §3
[31] = Volume of distribution in Sprague-Dawley rat at 1.08 mg/kg, iv; format: ADME, organism-based; parameters: dose 1.08 mg/kg, route intravenous; conditions: in vivo, read-out: Vss; method in brief: as §2
[32] = Plasma Cmax in Sprague-Dawley rat at 0.43 mg/kg, po; format: ADME, organism-based; parameters: dose 0.43 mg/kg, route oral; method in brief: as §2
[33] = Half life in Sprague-Dawley rat at 0.43 mg/kg, po; format: ADME, organism-based; parameters: dose 0.43 mg/kg, route oral; conditions: in vivo; method in brief: as §3
[34] = Clearance in Sprague-Dawley rat at 0.20 mg/kg, iv; format: ADME, organism-based; parameters: dose 0.2 mg/kg, route intravenous; conditions: in vivo, 0.2 mg/kg; method in brief: as §3
[35] = Volume of distribution in Sprague-Dawley rat at 0.20 mg/kg, iv; format: ADME, organism-based; parameters: dose 0.2 mg/kg, route intravenous; conditions: in vivo, 0.2 mg/kg, read-out: Vss; method in brief: as §2

Compound: Cc1cc(SCc2sc(-c3ccc(C(F)(F)F)cc3)nc2C)ccc1OCC(=O)O [GW501516]
- Activity (Mus musculus [1]): 49%
- Efficacy [2]: 68%
- Activity (L6 [3]): 120%
- Vd [4]: 1 L/kg
- Activity (Mus musculus [5]): 14%
- Activity (Mus musculus [6]): 15%
- EC50 (L6 [7]): 6 nM
- Activity (Mus musculus [8]): 13%
- clearance [9]: 7 mL/min/kg
- Activity (Mus musculus [10]): 4%
- Activity (Mus musculus [11]): 19%
- Activity (Mus musculus [12]): 41%
- Cmax [13]: 454 ng/mL
- Activity [14]: 269%
- bioavailability [15]: 136%
- half-life [16]: 10.2 h
- Activity (Mus musculus [17]): 4%

Compound: Cc1cc(SCC=C(c2ccc(Br)cc2)c2ccc(Br)cc2)ccc1OCC(=O)O
- Efficacy [2]: > 22%
- EC50 [18]: > 10000 nM
- Activity (L6 [19]): 75%
- EC50 (L6 [7]): 3 nM
- EC50 [20]: > 10000 nM
- half-life [21]: 2.52 h
- Vd [22]: 0.9 L/kg
- EC50 [23]: 17 nM
- bioavailability [24]: 95%
- clearance [25]: 10 mL/min/kg
- Cmax [26]: 887 ng/mL

Compound: O=C(O)CCc1ccc(OCC=C(c2ccc(Br)cc2)c2ccc(Br)cc2)cc1
- Efficacy [2]: > 12%
- Activity (L6 [19]): 69%
- EC50 (L6 [7]): 212 nM
- EC50 [20]: > 10000 nM
- EC50 [23]: 520 nM

Compound: CCO[C@@H](Cc1ccc(OCC=C(c2ccc(Br)cc2)c2ccc(Br)cc2)cc1)C(=O)O
- Efficacy [2]: 93%
- clearance [27]: 21.4 mL/min/kg
- EC50 [18]: 590 nM
- bioavailability [28]: 78%
- Cmax [29]: 554 ng/mL
- EC50 [20]: 390 nM
- EC50 [23]: 540 nM
- half-life [30]: 1.42 h
- Vd [31]: 2.3 L/kg

Compound: O=C(O)Cc1ccc(OCC=C(c2ccc(Br)cc2)c2ccc(Br)cc2)cc1
- Efficacy [2]: > 14%
- Cmax [32]: 252 ng/mL
- Activity (L6 [19]): 62%
- EC50 (L6 [7]): 204 nM
- EC50 [20]: > 10000 nM
- EC50 [23]: 1100 nM
- half-life [33]: 7.45 h
- clearance [34]: 6 mL/min/kg
- Vd [35]: 1.4 L/kg
